Assay results published in ChEMBL document CHEMBL1125307, “Novel 1,2,4-oxadiazoles and 1,2,4-thiadiazoles as dual 5-lipoxygenase and cyclooxygenase inhibitors” (J Med Chem, 1992).
The source made the active and inactive calls. No cut-off for these calls is given here.

How the values were obtained:
Rattus norvegicus [1] = experiment: Compound was evaluated for the percent rats with ulcers at the dose of 36 mg/kg (number of animals used per group in the experiment are 10 ); assay type: functional
Outline: (§1)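 Male outbred Wistar rats (100-250 g) fasted 24 h, given compound orally in 0.5% HPMC (2 mL/kg), then denied food and water 6 more h. Killed with CO2; stomachs opened along greater curvature and scored for ulcers. Percent of rats with ulcers per dose; up to 200 mg/kg po, 10 rats per dose.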

Rattus norvegicus [2] = experiment: Evaluated for the antiinflammatory activity by measuring the dose (po) which inhibited Mycobacterium induced foot-pad edema in rats; assay type: functional
Rattus norvegicus [3] = experiment: Evaluated for the antiinflammatory activity by measuring the percentage inhibition of edema in the carrageenan foot-pad edema test at the dose of 10 mg/kg; assay type: functional
Outline: (§2)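 Male Wistar rats dosed orally (0.5% HPMC/0.2% Tween 80 or Labrafils, 10 mL/kg) 1 h before subplantar injection of 0.10 mL 1% carrageenan into right hind paw under light anesthesia. Paw volume by mercury plethysmography at challenge and 5 h later; percent inhibition ± SEM versus vehicle group. Doses 10.0 and 30.0 mg/kg po, 7-14 rats per dose.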

Rattus norvegicus [4] = experiment: Evaluated for the antiinflammatory activity by measuring the percentage inhibition of edema in the carrageenan foot-pad edema test at the dose of 30 mg/kg; assay type: functional; outline: as §2
[5] = biological target: T1, Polyunsaturated fatty acid 5-lipoxygenase (Rattus norvegicus, UniProt P12527); experiment: Inhibitory activity against 5-Lipoxygenase
T1 sequence (P12527 whole entry): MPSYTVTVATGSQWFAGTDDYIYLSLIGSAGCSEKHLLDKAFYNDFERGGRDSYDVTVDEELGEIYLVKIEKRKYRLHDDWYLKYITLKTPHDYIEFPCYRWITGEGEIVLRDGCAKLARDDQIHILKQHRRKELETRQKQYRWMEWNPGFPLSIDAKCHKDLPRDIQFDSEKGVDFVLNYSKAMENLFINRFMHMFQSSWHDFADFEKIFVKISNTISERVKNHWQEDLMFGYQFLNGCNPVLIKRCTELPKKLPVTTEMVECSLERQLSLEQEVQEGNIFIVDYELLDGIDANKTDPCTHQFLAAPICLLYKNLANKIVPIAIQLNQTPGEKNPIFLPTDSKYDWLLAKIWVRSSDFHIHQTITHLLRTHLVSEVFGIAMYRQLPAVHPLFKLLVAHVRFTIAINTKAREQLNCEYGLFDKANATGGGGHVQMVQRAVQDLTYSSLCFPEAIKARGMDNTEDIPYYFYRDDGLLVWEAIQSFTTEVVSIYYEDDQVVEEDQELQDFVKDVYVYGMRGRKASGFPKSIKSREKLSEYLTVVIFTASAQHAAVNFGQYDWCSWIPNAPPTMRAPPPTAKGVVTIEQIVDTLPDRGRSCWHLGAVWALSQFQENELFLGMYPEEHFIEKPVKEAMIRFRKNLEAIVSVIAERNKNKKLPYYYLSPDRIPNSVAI
Outline: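 Rat basophilic leukemia RBL-1 cells were grown in suspension in MEM with 12% FBS, washed, and resuspended at 2×10^6 cells/mL in PBS pH 7.4 with 1.0 mM calcium. Compound in DMSO was preincubated 10 min at room temperature, then 5 μM A23187 was added for 7 min at 37 °C. LTB₄ in the supernatant was measured by RIA at 0.10–10.0 μM. IC50 was determined by linear regression.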

Rattus norvegicus [6] = organism: Rattus norvegicus; experiment: Ratio of IC50 against 5-LO and COX
Outline: (§3)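 In ionophore-stimulated RBL-1 cells (2×10^6/mL, PBS with 1.0 mM Ca, 10 min compound preincubation at room temperature, 5 μM A23187 for 7 min at 37 °C), supernatant LTB₄ (5-LO) and PGF₂α (CO) were each quantified by RIA over 0.10–10.0 μM. IC50s came from linear regression, and the ratio is the 5-LO IC50 over the CO IC50.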

Cyclooxygenase = biological target: T2, Cyclooxygenase (Rattus norvegicus, UniProt P35355+Q63921); experiment: Evaluated in vitro for its inhibitory activity against Prostaglandin G/H synthase; assay type: protein assay
T2 sequence (P35355 whole entry): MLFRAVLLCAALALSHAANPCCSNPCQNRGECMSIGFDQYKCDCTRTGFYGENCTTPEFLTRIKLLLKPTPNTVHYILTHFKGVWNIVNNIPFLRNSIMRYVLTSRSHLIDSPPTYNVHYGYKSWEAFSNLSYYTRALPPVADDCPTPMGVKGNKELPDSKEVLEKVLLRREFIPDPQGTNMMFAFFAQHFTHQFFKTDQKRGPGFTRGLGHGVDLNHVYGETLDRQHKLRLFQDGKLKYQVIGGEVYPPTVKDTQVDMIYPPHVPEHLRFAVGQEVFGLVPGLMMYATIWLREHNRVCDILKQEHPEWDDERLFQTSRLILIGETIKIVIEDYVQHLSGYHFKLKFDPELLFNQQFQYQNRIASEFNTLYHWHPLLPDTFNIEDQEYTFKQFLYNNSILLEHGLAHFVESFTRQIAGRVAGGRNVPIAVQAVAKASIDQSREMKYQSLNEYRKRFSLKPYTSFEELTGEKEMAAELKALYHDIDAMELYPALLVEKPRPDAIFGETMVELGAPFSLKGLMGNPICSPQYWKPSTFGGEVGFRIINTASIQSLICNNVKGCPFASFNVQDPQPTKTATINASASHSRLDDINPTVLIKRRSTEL
T2 sequence (Q63921 whole entry): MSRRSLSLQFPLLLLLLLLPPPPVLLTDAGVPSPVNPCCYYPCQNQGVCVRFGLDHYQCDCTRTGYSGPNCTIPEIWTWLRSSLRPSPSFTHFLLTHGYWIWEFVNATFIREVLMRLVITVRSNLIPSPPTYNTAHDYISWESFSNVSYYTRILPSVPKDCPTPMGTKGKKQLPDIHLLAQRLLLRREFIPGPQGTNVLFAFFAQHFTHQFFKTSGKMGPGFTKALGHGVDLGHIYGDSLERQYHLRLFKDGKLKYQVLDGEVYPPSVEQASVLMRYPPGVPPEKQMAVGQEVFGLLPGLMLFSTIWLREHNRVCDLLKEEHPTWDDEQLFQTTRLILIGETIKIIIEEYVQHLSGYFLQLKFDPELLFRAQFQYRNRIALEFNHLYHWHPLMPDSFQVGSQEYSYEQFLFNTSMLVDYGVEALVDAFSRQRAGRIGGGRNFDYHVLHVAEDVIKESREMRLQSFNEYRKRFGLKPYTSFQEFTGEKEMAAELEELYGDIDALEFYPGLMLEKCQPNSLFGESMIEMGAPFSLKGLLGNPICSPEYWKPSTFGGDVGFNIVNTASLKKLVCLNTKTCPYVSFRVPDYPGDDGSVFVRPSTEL

Rattus norvegicus [7] = experiment: Evaluated for the percent rats with ulcers at the dose of 200 mg/kg (number of animals used per group in the experiment are 10 ); assay type: functional; outline: as §1
Rattus norvegicus [8] = experiment: Compound was evaluated for th antiinflammatory activity administering through oral route by taking the inhibitory dose of induced edema in the mycobacterium foot-pad edema test; assay type: functional
Rattus norvegicus [9] = experiment: Compound was evaluated for the antiinflammatory activity by taking the percentage inhibition of edema in the carrageenan foot-pad edema test at the dose of 10 mg/kg; assay type: functional; outline: as §2
Rattus norvegicus [10] = experiment: Compound was evaluated for the antiinflammatory activity by taking the percentage inhibition of edema in the carrageenan foot-pad edema test at the dose of 30 mg/kg; assay type: functional; outline: as §2
[11] = biological target: T1, Polyunsaturated fatty acid 5-lipoxygenase; experiment: Evaluated in vitro for its inhibitory activity against 5-lipoxygenase
Rattus norvegicus [12] = experiment: Compound was evaluated for the percent rats with ulcers at the dose of 30 mg/kg (number of animals used per group in the experiment are 10 ); assay type: functional; outline: as §1
Rattus norvegicus [13] = organism: Rattus norvegicus; experiment: Ratio of IC50 against 5-LO to that of CO enzyme.; outline: as §3
Rattus norvegicus [14] = experiment: Compound was evaluated for the antiinflammatory activity by taking the percentage inhibition of edema in the carrageenan foot-pad edema test at the dose of 30 mg/kg; N=Inactive, <25% inhibition; assay type: functional, organism-based; design: dose 30 mg/kg; outline: as §2

Row | SMILES | Activity (Rattus norvegicus [1]) [%] | ID40 (Rattus norvegicus [2]) [mg/kg] | inhibition in vivo at 10 mg/kg (Rattus norvegicus [3]) [%] | inhibition in vivo at 30 mg/kg (Rattus norvegicus [4]) [%] | IC50 [5] [nM] | Ratio (Rattus norvegicus [6]) | IC50 (Cyclooxygenase) [nM] | Activity (Rattus norvegicus [7]) [%] | ID40 (Rattus norvegicus [8]) [mg/kg] | inhibition in vivo at 10 mg/kg (Rattus norvegicus [9]) [%] | inhibition in vivo at 30 mg/kg (Rattus norvegicus [10]) [%] | IC50 [11] [nM] | Activity (Rattus norvegicus [12]) [%] | Ratio (Rattus norvegicus [13]) | inhibition (Rattus norvegicus [14])
1 | Cc1ccc(Cl)c(Nc2ccccc2C(=O)[O-])c1Cl.O.[Na+] [MECLOFENAMATE SODIUM] | 50 | 0.4 | 34.4 | 40.8 | – | – | – | – | – | – | – | – | – | – | –
2 | CC(C)(C)c1cc(-c2nnc(S)s2)cc(C(C)(C)C)c1O.C[N+](C)(C)CC[O-] | – | – | – | – | 2800 | 3.5 | 800 | 0 | 7.7 | 49.9 | 47.9 | – | – | – | –
3 | CC(C)(C)c1cc(C2CCOC2=O)cc(C(C)(C)C)c1O (configuration not stated) | – | 3.7 | 16.6 | 28.4 | – | – | 150 | – | – | – | – | 2500 | 30 | 17 | –
4 | CC(C)(C)c1cc(-c2nc(CCl)no2)cc(C(C)(C)C)c1O | – | – | – | – | 780 | 7.8 | 100 | – | – | – | – | – | – | – | inactive
